# Screening data as filed in PubChem BioAssay.
# Cdc25B block: human M-phase inducer phosphatase 2 inhibition; recombinant Cdc25B, OMFP fluorescence Ex485/Em525; actives 0.1% (n = 65,000); AID 368; P30305; inhibition, %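 (compounds tested at 10 µM final in the well)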; in the data active = inhibition above about 50%
# Hsp90 block: displaces geldanamycin probe from tumor Hsp90. NCI-N417 lysate Hsp90, Cy3B-geldanamycin FP displacement. inhibition, % at 30 µM. actives 0.35% (n = 64,000);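 active = inhibition above 50%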;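 note: 0% = tracer plus lysate wells and 100% = tracer alone without lysate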
# MKP-1 inh: blocks human MKP-1 phosphatase activity; actives 0.15% (n = 65,000); recombinant MKP-1, OMFP hydrolysis fluorescence; inhibition, %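 (compounds tested at a single concentration somewhere between 10 and 100 µM)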; AID 374;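 active = inhibition above about 50%, limit read from the data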;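 note: 0% = DMSO max control wells and 100% = wells with enzyme stopped by NaOH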
# JNK3 inh: inhibitors of human JNK3 kinase; purified JNK3 kinase activity, HTS; inhibition, % at 8 µM; actives 0.61% (n = 60,000); AID 746; in the data active = inhibition above about 17%;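 note: 0% = DMSO and 100% = reference inhibitor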
# Target sequence (P53779 whole entry, looked up): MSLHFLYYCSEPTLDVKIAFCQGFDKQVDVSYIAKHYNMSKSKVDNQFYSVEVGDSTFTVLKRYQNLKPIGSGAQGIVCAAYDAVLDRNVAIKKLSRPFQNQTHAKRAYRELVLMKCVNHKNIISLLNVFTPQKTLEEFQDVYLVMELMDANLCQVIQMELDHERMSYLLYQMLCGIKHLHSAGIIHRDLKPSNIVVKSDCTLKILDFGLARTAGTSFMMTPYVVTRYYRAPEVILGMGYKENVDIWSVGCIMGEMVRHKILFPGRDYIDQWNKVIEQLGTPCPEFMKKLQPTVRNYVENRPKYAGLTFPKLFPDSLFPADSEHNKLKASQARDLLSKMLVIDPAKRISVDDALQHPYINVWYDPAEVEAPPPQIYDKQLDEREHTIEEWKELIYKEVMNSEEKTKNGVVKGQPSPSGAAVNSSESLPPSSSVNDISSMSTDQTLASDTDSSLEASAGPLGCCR
# RORa activator: RORA (human) activation; P35398; CHO-K1 Gal4-RORA LBD luciferase reporter, luminescence; percent increase over mock-subtracted basal signal; activation, % at 10 µM; actives 1.5% (n = 65,000); AID 560;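 active = activation above the mean of all tested compounds plus 3 SD, cut at about 49% in these data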;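 note: 0% = DMSO-treated RORA cells and 100% = added signal equal to DMSO minus mock-transfected cells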
# SF1 activator: SF-1 (human) activation. Q13285. CHO-K1 Gal4-SF-1 LBD luciferase reporter; % increase over DMSO SF-1-specific signal. activation, % at 10 µM. actives 1.9% (n = 65,000). AID 522;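 active = activation above the mean activation of all tested compounds plus 3 SD, cut at about 50% in these data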
#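 Test system: transient Gal4-SF-1 LBD reporter, CHO-K1; Amount: 4,000 CHO-K1 cells per well; Doses: 10 µM only; Timing: compound exposure 20 h at 37 °C; Signal: luciferase light emission; Read-out basis: percent activation relative to DMSO median and mock-transfected background; Control set: DMSO negative control and −SF1 background wells; Replicates: one test per compound.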
# An asterisk follows results filed as active; i = inactive; / = no result shown. The list is not random: actives were taken first. Their share in the collection is about 3.4%.
SMILES,Cdc25B block,Hsp90 block,MKP-1 inh,JNK3 inh,RORa activator,SF1 activator
CC(C)(C)OC(=O)n1ccc2c(NCCCN)ncnc21,/,-1,/,/,/,/
COC(=O)c1cccc(C(=O)Nc2cnc3ccccc3c2)n1,-8,-1,28,11,43,97*
CS(=O)(=O)N1CCN(c2ccc(NC(=O)c3ccc(Br)o3)cc2)CC1,0,-1,14,-15,17,56*
COc1ccc(C(=O)Nc2cc(C)on2)cc1,-6,0,1,-2,77*,-1
CC(C)(C)C(=O)c1sc(Nc2ccccc2)nc1N,-13,-2,85*,7,21,48
CCC(CC)NCCCNc1cc(OC)cc2cccnc12,/,10,/,/,/,/
c1ccc(-c2nnc(-c3cccc(-c4nnc(-c5ccccc5)o4)c3)o2)cc1,-8,-5,4,1,18,-9
c1ccc(-c2noc(-c3cccc4ccccc34)n2)nc1,-3,-14,6,4,-11,17
CS(=O)(=O)N1CCN(c2ccccc2NC(=O)CSc2ccc(Cl)cc2)CC1,-6,-4,11,21*,-7,-14
COc1cc(N)c2nccc(Cl)c2c1,/,13,/,/,/,/
COC(=O)c1ccccc1NC(=O)COC(=O)c1ccco1,7,-10,-4,21*,-33,-17
Fc1ccc(-c2nnc(-c3ccc(Cl)cc3Cl)o2)cc1,-2,3,2,2,-12,-24
O=C(Nn1nnnc1Nc1ccccc1)C12CC3CC(CC(C3)C1)C2,-5,/,10,/,4,-18
Cc1nc2ccccc2c(=O)n1/N=C/c1ccccn1,-3,0,-3,5,26,50*
Cc1cc2ncc(-c3ccc(Cl)cc3)c(N)n2n1,-6,2,-8,11,35,55*
CC(=O)Nc1nc(COc2ccccc2)cs1,-10,-1,8,-3,51*,38
C=CCNS(=O)(=O)c1nc(C)c(Cl)c(C)c1C#N,-7,2,2,2,-7,8
CCOc1ccc(-c2nc(N)ncc2-c2ccccc2)c(O)c1,-9,13,0,51*,12,-29
Cc1cc(N2CCN(C(=O)c3ccco3)CC2)n2ncnc2n1,-2,-3,-2,/,-27,-3
O=C(Nc1nnc(C2CCCO2)s1)c1cccs1 (configuration not stated),5,-9,-3,-6,36,36
O=C(NCCSCc1ccco1)Nc1ccc(Cl)cc1,-7,-7,-2,2,46,65*
COCC(=O)NCc1nc2ccccc2[nH]1,-13,/,-6,/,-5,7
Cc1onc(-c2ccccc2)c1C(=O)N1CCN(C/C=C/c2ccccc2)CC1,-13,-2,11,1,36,13
COc1cccc(CN(C(=O)c2cc3ccccc3oc2=O)C2CC2)c1,-4,-2,-13,-11,52*,17
Cc1ccc(-n2ncc3c(N4CCCC(C)C4)ncnc32)c(C)c1 (configuration not stated),-12,-2,-9,5,43,59*
SMILES,Cdc25B block,Hsp90 block,MKP-1 inh,JNK3 inh,RORa activator,SF1 activator
Cn1c(-n2c(CCCN3C(=O)c4ccccc4C3=O)nc3ccccc3c2=O)nc2ccccc21,24,-5,16,1,-8,-9
COCc1cc(C)nc(SCC(=O)Nc2cc3c(cc2C#N)OCO3)c1C#N,-18,-7,-19,22*,6,-4
O=C(Nc1nsc(-c2ccccc2)n1)c1cccs1,6,1,0,-5,47,77*
COc1cccc(OCc2nc3ccccc3[nH]2)c1,-17,0,-7,/,/,/
Nc1cccc(-n2nncc2-c2ccccc2)c1,2,-2,-22,-1,-4,-7
Cc1c(C(=O)NCc2cccnc2)sc2nc(-c3ccc(F)cc3)cn12,0,-2,9,2,44,-1
CSc1ccc(CNc2ccccn2)cc1,-5,0,-1,1,61*,17
COCCCNC(=O)C1CCN(C(=O)Nc2ccc(Cl)cc2)CC1,-4,-2,-16,1,-17,-17
Cc1ccc(OCCNC(=O)c2ccco2)cc1C,-7,-3,-5,1,19,-8
COc1cc(C(=O)N2CCN(c3ccc(C)cc3C)CC2)cc(OC)c1OC,3,1,10,-7,64*,12
Cc1cc(C(=O)Nc2nc3ccc(S(C)(=O)=O)cc3s2)c(C)o1,-14,-7,3,-3,89*,50*
COC(=O)c1cc(CSc2nnc(NC3CCCCC3)s2)oc1C,-10,-8,15,-2,6,-19
COc1ccc(C(=O)n2c(-c3ccco3)nc3ccccc32)cc1,-5,-5,-18,-2,65*,-7
COCCn1c(COC)nc2ccccc21,-7,-3,-6,0,3,6
O=C1CCCCCN1Sc1ccccc1,4,5,3,-6,-20,-17
CCC(c1c(C)[nH]oc1=O)c1c(C)[nH]oc1=O,15,-5,15,-5,-7,2
CN1C(=O)c2ccccc2C(C(=O)O)C1c1cn(C)c2ccccc12 (configuration not stated),-18,1,-7,-3,-11,-9
Cn1nc(-c2ccc(Cl)cc2)c2cc(C(=O)NCCCN3CCCC3)sc21,-19,-3,-10,-3,11,56*
O=C(Nc1ccc2ccccc2c1)c1cccnc1,-10,2,8,5,73*,66*
CCN(CC(=O)NCc1ccc(F)cc1)CC(O)COCc1cccc(OC)c1 (configuration not stated),-11,-4,8,2,-4,1
CCn1c(=O)[nH]c2cc(Cl)c(Cl)cc21,/,1,/,/,/,/
CCC(C)(C)NCCCCCNc1cc(OC)cc2cccnc12,/,0,/,/,/,/
CN(C)CCNc1ncnc2c1cnn2-c1ccc(Cl)cc1,1,-2,0,-7,43,73*
COc1ccc(NC(=O)CN(c2ccc(C)cc2)S(C)(=O)=O)c(OC)c1,-1,2,-9,-8,-4,0
